Measured values as given in ChEMBL document CHEMBL1124344, “5-Piperazinylalkyl-2(3H)-oxazolones with neuroleptic activity” (J Med Chem, 1989).

Experiments:
Mus musculus [1] = experiment: Effect on skeletal muscle tone, after 5 hour of peroral administration in mouse; assay type: functional; settings: Muscle tissue, po
Summary of the method: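 Male mice were placed for 1 h on a 60° inclined wire screen just after dosing and 4 h later. In a second test, trained mice hung by the forepaws from a horizontal 1.8 mm wire 15 cm up; normal mice touch it with a hind paw within 2 s and stay ≥1 min. ED50 is the dose making 50% fall. Dosing was oral in gum arabic suspension at 10 mL/kg after an overnight fast.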

Mus musculus [2] = experiment: Inhibitory activity against tremorine-induced salivation, after 5 hour of peroral administration in mouse; settings: po
Mus musculus [3] = experiment: Inhibitory activity against tremorine-induced salivation, after 1 hour of peroral administration in mouse; assay type: functional; settings: po
Summary of the method: (§1)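 Male mice fasted overnight, dosed orally with arabic gum suspension (10 mL/kg) 1 or 5 h before test, vehicle controls included. Tremorine 20 mg/kg ip given 1 h after compounds; central (tremor) and peripheral (salivation) parasympathetic signs recorded. ED50 = dose protecting 50% of animals, by probit analysis.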

Mus musculus [4] = experiment: Anticonvulsant activity against electroshock-induced convulsions, after 1 hour of peroral administration in mouse; assay type: functional; settings: po
Summary of the method: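 Male mice given oral drug in arabic gum suspension (10 mL/kg) after overnight fast, then challenged by maximal electroshock. Protection means absence of tonic hind-limb extension. ED50 is the dose protecting 50% of mice, by probit analysis.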

Mus musculus [5] = experiment: Anticonvulsant activity against tryptamine-induced convulsions, after 1 hour of peroral administration in mouse; assay type: functional; settings: po
Summary of the method: (§2)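 Compounds were dosed as bases suspended in arabic gum at 10 mL/kg orally, after an overnight fast, with vehicle controls. Protection meant no bilateral forepaw clonic seizures or head twitches (tryptamine), or no tonic hind-limb extension (the other two). ED50 is the dose protecting 50%, by probit analysis.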

Mus musculus [6] = experiment: Activity of inclined screen in mouse, after 5 hour of peroral administration in mouse; assay type: functional; settings: po
Summary of the method: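 Male mice dosed orally (arabic gum suspension, 10 mL/kg, fasted overnight) 1 or 5 h before testing. Placed for 1 h on a wire screen bent at 60° to the horizontal. Ataxic or miorelaxed mice slide off. ED50 is the dose at which 50% of mice fall, by probit analysis. Ten animals per dose, with vehicle controls.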

Mus musculus [7] = experiment: Lethal dose in mice by administered the compound intraperitoneally; assay type: functional; settings: ip
Summary of the method: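 Acute toxicity tested in mice by the intraperitoneal route. LD50 is the dose killing 50% of treated mice, computed by Finney probit analysis; values are approximate.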

Rattus norvegicus [8] = species on record: Rattus norvegicus; experiment: Binding affinity against rat striatal membranes using [3H]spiroperidol as the radioligand after 15 min of incubation at 37 °C
Mus musculus [9] = experiment: Effect on skeletal muscle tone, after 1 hour of peroral administration in mouse; assay type: functional; settings: Muscle tissue, po
Summary of the method: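 Male mice suspended by forepaws from a 1.8-mm wire stretched 15 cm above a plane. Trained normal mice touch the wire with a hind paw within 2 s (traction) and hang at least 1 min (suspension). Oral dosing 1 or 5 h before. ED50 is the dose making 50% of mice fall without traction and suspension.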

Mus musculus [10] = experiment: Suppression of aggressive behavior, after 5 hour of peroral administration in mouse; assay type: functional; settings: po
Summary of the method: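 Male mice made aggressive by isolation in individual black cages for about 1 month plus weekly testosterone cyclopentylpropionate 250 mg/kg sc; pairs preselected for attack on a nonisolated male within 15 min. Oral dosing (arabic gum, 10 mL/kg) 1 or 5 h before test, overnight fast. ED50 = dose suppressing aggression in 50% of animals, probit analysis.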

Mus musculus [11] = experiment: Anticonvulsant activity against electroshock-induced convulsions, after 5 hours of peroral administration in mouse; assay type: functional; settings: po; summary of the method: as §2
Mus musculus [12] = experiment: Inhibitory activity against tremorine-induced salivation, after 5 hour of peroral administration in mouse at a dose of 60 mg/kg; assay type: functional; settings: route oral; summary of the method: as §1
Mus musculus [13] = experiment: Inhibitory activity against tremorine-induced tremors, after 5 hour of peroral administration in mouse at a dose of 60 mg/kg; assay type: functional; settings: route oral; summary of the method: as §1
Rattus norvegicus [14] = experiment: Inhibitory activity against norepinephrine-induced lethality, after 1 hour of peroral administration in rat; assay type: functional; settings: po
Summary of the method: (§3)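 Rats (80–90 g) dosed orally (arabic gum, 10 mL/kg) 1 or 5 h before norepinephrine 0.5 mg/kg iv, which kills unprotected rats within 30 min. ED50 is the dose protecting 50% of rats from lethality, by probit analysis.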

Rattus norvegicus [15] = experiment: Antagonistic activity against apomorphine-induced stereotypy in rats, by administering perorally; assay type: functional; settings: po
Summary of the method: (§4)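 Male rats fasted overnight and given oral doses in arabic gum suspension (10 mL/kg) 1 h, or 1 and 5 h, before challenge. Apomorphine 3 mg/kg iv, with stereotypy observed 20 min later. ED50 is the dose inhibiting stereotypy in 50% of rats, per Janssen's method. Parenthetical entries give the maximal dose and percent activity.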

Rattus norvegicus [16] = experiment: Inhibitory activity against norepinephrine-induced lethality, after 5 hour of peroral administration in rat; assay type: functional; settings: po; summary of the method: as §3
Rattus norvegicus [17] = experiment: Activity to evoke catalepsy in rats, by administering perorally; assay type: functional; settings: po
Summary of the method: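 Rats fasted overnight and given oral doses in arabic gum suspension (10 mL/kg), 1 h before screening or 1 and 5 h before profile testing. Forelegs placed on a horizontal bar 7 cm high, three times at 5-min intervals. Immobility of at least 15 s counts as catalepsy. ED50 is the dose giving catalepsy in 50% of rats, by probit analysis. Parenthetical entries give the maximal dose and percent activity.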

Mus musculus [18] = experiment: Inhibitory activity against tremorine-induced tremors, after 1 hour of peroral administration in mouse at a dose of 60 mg/kg; assay type: functional; settings: route oral; summary of the method: as §1
Mus musculus [19] = experiment: Inhibitory activity against tremorine-induced salivation, after 1 hour of peroral administration in mouse at a dose of 60 mg/kg; assay type: functional; settings: route oral; summary of the method: as §1
Mus musculus [20] = experiment: Inhibition of spontaneous motor activity, after 5 hour of peroral administration in mouse; assay type: functional; settings: po
Summary of the method: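 Mice fasted overnight, then dosed orally with compound (weighed as base) suspended in arabic gum, 10 mL/kg, with vehicle controls; 1 h pretreatment for screening tests, 1 or 5 h for others. Groups of five; locomotor activity counted 10 min in photocell activity cage, at least two groups per dose. ED50 = dose giving 50% inhibition versus controls, by probit analysis.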

Dopamine receptor = experiment: Binding affinity against rat striatal membranes using [3H]spiroperidol as the radioligand, after 15 min of incubation in vitro at 37 degree C; set-up: species or system Striatum, Membrane
Summary of the method: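 Crude rat striatal membranes were stored at –80 °C, then thawed and washed. They were incubated 15 min at 37 °C with drug (10⁻¹⁰ to 10⁻⁴ M), [3H]spiroperidol 0.5 nM, 1 μM pargyline and 0.1% ascorbic acid, then filtered, washed and counted. Nonspecific binding was defined with 1 μM haloperidol. IC50 was read from the displacement curve.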

Rattus norvegicus [21] = experiment: Antagonistic activity against apomorphine-induced stereotypy, after 1 hour of peroral administration in rats at a dose of 100 mg/kg; assay type: functional; settings: route oral; summary of the method: as §4
Canis familiaris = experiment: Antagonistic activity against apomorphine-induced emesis, after 1 hr of peroral administration in dogs; assay type: functional; settings: Canis lupus familiaris, po
Summary of the method: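 Male and female dogs pretreated orally, then challenged with apomorphine 0.3 mg/kg sc. Complete protection from vomiting for 30 min after apomorphine is the criterion. ED50 is the dose protecting 50% of dogs, per Janssen's method.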

Mus musculus [22] = experiment: Inhibition against apomorphine-induced turning, after 5 hour of peroral administration in mouse; assay type: functional; settings: po
Summary of the method: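 Mice were lesioned unilaterally with intranigrostriatal 6-hydroxydopamine (20 µg). At 7 days, strong contraversive turners 15 min after apomorphine 2 mg/kg ip were selected. A week later they were dosed orally and rechallenged. Fewer than six full rotations in 2 min counted as protection. ED50 is the dose protecting 50%.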

SMILES	ED50 (Mus musculus [1])	ED50 (Mus musculus [2])	ED50 (Mus musculus [3])	ED50 (Mus musculus [4])	ED50 (Mus musculus [5])	ED50 (Mus musculus [6])	ED50 (Mus musculus [7])	IC50 (Rattus norvegicus [8])	ED50 (Mus musculus [9])	ED50 (Mus musculus [10])	ED50 (Mus musculus [11])	inhibition in vivo at 60 mg/kg (Mus musculus [12])	inhibition in vivo at 60 mg/kg (Mus musculus [13])	ED50 (Rattus norvegicus [14])	ED50 (Rattus norvegicus [15])	ED50 (Rattus norvegicus [16])	ED50 (Rattus norvegicus [17])	inhibition in vivo at 60 mg/kg (Mus musculus [18])	inhibition in vivo at 60 mg/kg (Mus musculus [19])	ED50 (Mus musculus [20])	other results
CN(C)CCCN1c2ccccc2Sc2ccc(Cl)cc21 [CHLORPROMAZINE]	7.5 mg/kg	2 mg/kg	2.5 mg/kg	19.2 mg/kg	3.4 mg/kg	7 mg/kg	2.7 mg/kg	180 nM	2.7 mg/kg	3.1 mg/kg	10 mg/kg										
COc1ccccc1N1CCN(CCCC(=O)c2ccc(F)cc2)CC1 [FLUANISONE]					12.5 mg/kg					20.1 mg/kg		0%	0%	1.9 mg/kg	63.2 mg/kg	5.6 mg/kg	18 mg/kg	0%	0%		
O=C(CCCN1CCC(O)(c2ccc(Cl)cc2)CC1)c1ccc(F)cc1 [HALOPERIDOL]		21.6 mg/kg	4 mg/kg	1.9 mg/kg	1.1 mg/kg	6.5 mg/kg	0.23 mg/kg	10 nM	17.1 mg/kg	0.29 mg/kg	0.38 mg/kg									0.35 mg/kg	
O=c1[nH]c(-c2ccc(F)cc2)c(CCN2CCN(c3cc(Cl)cc(Cl)c3)CC2)o1 [LODIPERONE]										8.5 mg/kg		0%	0%					0%	0%	2.5 mg/kg	IC50 (Dopamine receptor): 68 nM; inhibition in vivo at 100 mg/kg (Rattus norvegicus [21]): 0%; ED50 (Canis familiaris): 4 mg/kg; ED50 (Mus musculus [22]): 1 mg/kg
COc1ccccc1N1CCN(CCc2oc(=O)[nH]c2-c2ccc(F)cc2)CC1 [ZOLOPERONE]	75 mg/kg				9.8 mg/kg					4.7 mg/kg				3.2 mg/kg	10.4 mg/kg	8.2 mg/kg	55.6 mg/kg			20.3 mg/kg	IC50 (Dopamine receptor): 250 nM; ED50 (Canis familiaris): 0.7 mg/kg; ED50 (Mus musculus [22]): 20 mg/kg
